Reference: ChEMBL document CHEMBL1138353, “Facile stereospecific synthesis and biological evaluation of (S)- and (R)-2-amino-2-methyl-4-[123I]iodo-3-(E)-butenoic acid for brain tumor imaging with single photon emission computerized tomography” (J Med Chem, 2007)

What was measured:
Heart [1] = experiment: Biodistribution in 9L cells bearing Fischer 344 rat heart at 15 to 30 uCi, iv after 30 mins; assay type: ADME, organism-based; details: in vivo, 0.5 h
In short: (§1)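 Male Fischer 344 rats (125–175 g) bearing intracranial 9L gliosarcoma implants; radioiodinated tracer (123I for S, 131I for R) purified in saline, given intravenously. Tissues harvested at 30, 60 or 120 min, radioactivity expressed as %ID/g (thyroid per organ). Groups: S study 5 rats per time; R study 5 at 30 min, 4 at 60 and 120 min.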

Nucleic Acid [2] = experiment: Ratio of drug level in tumor to brain in 9L cells bearing Fischer 344 rat at 15 to 30 uCi, iv after 30 mins; assay type: ADME, organism-based; details: in vivo, 0.5 h
In short: (§2)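 Intracranial 9L gliosarcoma in male Fischer 344 rats (125–175 g). The 123I-labelled (S) or 131I-labelled (R) tracer was given iv in saline. Tumor and normal brain %ID/g were measured at 30, 60 or 120 min, and the ratio was taken from these. Groups were 5 per time for S, and 5/4/4 for R.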

Brain [3] = experiment: Biodistribution in 9L cells bearing Fischer 344 rat brain at 15 to 30 uCi, iv after 120 mins; assay type: ADME, organism-based; details: in vivo, 2 h; in short: as §1
Rattus norvegicus [4] = experiment: Biodistribution in 9L cells bearing Fischer 344 rat tumor at 15 to 30 uCi, iv after 30 mins; assay type: ADME, organism-based, Neoplasm; details: in vivo, 0.5 h; in short: as §1
Spleen [5] = experiment: Biodistribution in 9L cells bearing Fischer 344 rat spleen at 15 to 30 uCi, iv after 30 mins; assay type: ADME, organism-based; details: in vivo, 0.5 h; in short: as §1
Pancreas [6] = experiment: Biodistribution in 9L cells bearing Fischer 344 rat pancreas at 15 to 30 uCi, iv after 60 mins; assay type: ADME, organism-based; details: in vivo, 1 h; in short: as §1
Kidney [7] = experiment: Biodistribution in 9L cells bearing Fischer 344 rat kidney at 15 to 30 uCi, iv after 120 mins; assay type: ADME, organism-based; details: in vivo, 2 h; in short: as §1
Muscle tissue [8] = experiment: Biodistribution in 9L cells bearing Fischer 344 rat muscle at 15 to 30 uCi, iv after 60 mins; assay type: ADME, organism-based; details: in vivo, 1 h; in short: as §1
Spleen [9] = experiment: Biodistribution in 9L cells bearing Fischer 344 rat spleen at 15 to 30 uCi, iv after 120 mins; assay type: ADME, organism-based; details: in vivo, 2 h; in short: as §1
Pancreas [10] = experiment: Biodistribution in 9L cells bearing Fischer 344 rat pancreas at 15 to 30 uCi, iv after 120 mins; assay type: ADME, organism-based; details: in vivo, 2 h; in short: as §1
Testes [11] = experiment: Biodistribution in 9L cells bearing Fischer 344 rat testes at 15 to 30 uCi, iv after 120 mins; assay type: ADME, organism-based, Testis; details: in vivo, 2 h; in short: as §1
Heart [12] = experiment: Biodistribution in 9L cells bearing Fischer 344 rat heart at 15 to 30 uCi, iv after 60 mins; assay type: ADME, organism-based; details: in vivo, 1 h; in short: as §1
Kidney [13] = experiment: Biodistribution in 9L cells bearing Fischer 344 rat kidney at 15 to 30 uCi, iv after 60 mins; assay type: ADME, organism-based; details: in vivo, 1 h; in short: as §1
Thyroid gland [14] = experiment: Biodistribution in 9L cells bearing Fischer 344 rat thyroid at 15 to 30 uCi, iv after 60 mins; assay type: ADME, organism-based; details: in vivo, 1 h; in short: as §1
Rattus norvegicus [15] = experiment: Biodistribution in 9L cells bearing Fischer 344 rat tumor at 15 to 30 uCi, iv after 120 mins; assay type: ADME, organism-based, Neoplasm; details: in vivo, 2 h; in short: as §1
Testes [16] = experiment: Biodistribution in 9L cells bearing Fischer 344 rat testes at 15 to 30 uCi, iv after 30 mins; assay type: ADME, organism-based, Testis; details: in vivo, 0.5 h; in short: as §1
Liver [17] = experiment: Biodistribution in 9L cells bearing Fischer 344 rat liver at 15 to 30 uCi, iv after 30 mins; assay type: ADME, organism-based; details: in vivo, 0.5 h; in short: as §1
9L [18] = experiment: Drug uptake per 10^6 cells in rat 9L cells after 30 mins; assay type: ADME, cell-based; details: 0.5 h
In short: (§3)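 Cultured rat 9L gliosarcoma cells incubated 30 min with 131I-labelled tracer, with or without A-type inhibitor N-MeAIB or L-type inhibitor BCH. Uptake expressed as percent of initial dose per 1 × 10^6 cells, normalized for dose and cell number. Inhibition compared to control by one-way ANOVA; SD shown.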

Bone [19] = experiment: Biodistribution in 9L cells bearing Fischer 344 rat bone at 15 to 30 uCi, iv after 120 mins; assay type: ADME, organism-based, Bone element; details: in vivo, 2 h; in short: as §1
Brain [20] = experiment: Biodistribution in 9L cells bearing Fischer 344 rat brain at 15 to 30 uCi, iv after 30 mins; assay type: ADME, organism-based; details: in vivo, 0.5 h; in short: as §1
Blood [21] = experiment: Biodistribution in 9L cells bearing Fischer 344 rat blood at 15 to 30 uCi, iv after 60 mins; assay type: ADME, organism-based; details: in vivo, 1 h; in short: as §1
Bone [22] = experiment: Biodistribution in 9L cells bearing Fischer 344 rat bone at 15 to 30 uCi, iv after 30 mins; assay type: ADME, organism-based, Bone element; details: in vivo, 0.5 h; in short: as §1
Kidney [23] = experiment: Biodistribution in 9L cells bearing Fischer 344 rat kidney at 15 to 30 uCi, iv after 30 mins; assay type: ADME, organism-based; details: in vivo, 0.5 h; in short: as §1
Nucleic Acid [24] = experiment: Ratio of drug level in tumor to brain in 9L cells bearing Fischer 344 rat at 15 to 30 uCi, iv after 120 mins; assay type: ADME, organism-based; details: in vivo, 2 h; in short: as §2
Thyroid gland [25] = experiment: Biodistribution in 9L cells bearing Fischer 344 rat thyroid at 15 to 30 uCi, iv after 30 mins; assay type: ADME, organism-based; details: in vivo, 0.5 h; in short: as §1
Thyroid gland [26] = experiment: Biodistribution in 9L cells bearing Fischer 344 rat thyroid at 15 to 30 uCi, iv after 120 mins; assay type: ADME, organism-based; details: in vivo, 2 h; in short: as §1
Nucleic Acid [27] = experiment: Ratio of drug level in tumor to brain in 9L cells bearing Fischer 344 rat at 15 to 30 uCi, iv after 60 mins; assay type: ADME, organism-based; details: in vivo, 1 h; in short: as §2
Pancreas [28] = experiment: Biodistribution in 9L cells bearing Fischer 344 rat pancreas at 15 to 30 uCi, iv after 30 mins; assay type: ADME, organism-based; details: in vivo, 0.5 h; in short: as §1
Testes [29] = experiment: Biodistribution in 9L cells bearing Fischer 344 rat testes at 15 to 30 uCi, iv after 60 mins; assay type: ADME, organism-based, Testis; details: in vivo, 1 h; in short: as §1
Muscle tissue [30] = experiment: Biodistribution in 9L cells bearing Fischer 344 rat muscle at 15 to 30 uCi, iv after 30 mins; assay type: ADME, organism-based; details: in vivo, 0.5 h; in short: as §1
Bone [31] = experiment: Biodistribution in 9L cells bearing Fischer 344 rat bone at 15 to 30 uCi, iv after 60 mins; assay type: ADME, organism-based, Bone element; details: in vivo, 1 h; in short: as §1
Liver [32] = experiment: Biodistribution in 9L cells bearing Fischer 344 rat liver at 15 to 30 uCi, iv after 120 mins; assay type: ADME, organism-based; details: in vivo, 2 h; in short: as §1
Lung [33] = experiment: Biodistribution in 9L cells bearing Fischer 344 rat lung at 15 to 30 uCi, iv after 60 mins; assay type: ADME, organism-based; details: in vivo, 1 h; in short: as §1
Lung [34] = experiment: Biodistribution in 9L cells bearing Fischer 344 rat lung at 15 to 30 uCi, iv after 30 mins; assay type: ADME, organism-based; details: in vivo, 0.5 h; in short: as §1
Rattus norvegicus [35] = experiment: Biodistribution in 9L cells bearing Fischer 344 rat tumor at 15 to 30 uCi, iv after 60 mins; assay type: ADME, organism-based, Neoplasm; details: in vivo, 1 h; in short: as §1
Spleen [36] = experiment: Biodistribution in 9L cells bearing Fischer 344 rat spleen at 15 to 30 uCi, iv after 60 mins; assay type: ADME, organism-based; details: in vivo, 1 h; in short: as §1
9L [37] = experiment: Drug uptake per 10^6 cells in rat 9L cells after 30 mins assessed as uptake inhibition in presence of 2-aminobicyclo[2.2.1]-heptane-2-carboxylic acid relative to control; assay type: ADME, cell-based; parameters: scale not given: the % may be the effect or the level left; details: 0.5 h; in short: as §3
Blood [38] = experiment: Biodistribution in 9L cells bearing Fischer 344 rat blood at 15 to 30 uCi, iv after 120 mins; assay type: ADME, organism-based; details: in vivo, 2 h; in short: as §1
Blood [39] = experiment: Biodistribution in 9L cells bearing Fischer 344 rat blood at 15 to 30 uCi, iv after 30 mins; assay type: ADME, organism-based; details: in vivo, 0.5 h; in short: as §1
Muscle tissue [40] = experiment: Biodistribution in 9L cells bearing Fischer 344 rat muscle at 15 to 30 uCi, iv after 120 mins; assay type: ADME, organism-based; details: in vivo, 2 h; in short: as §1
Heart [41] = experiment: Biodistribution in 9L cells bearing Fischer 344 rat heart at 15 to 30 uCi, iv after 120 mins; assay type: ADME, organism-based; details: in vivo, 2 h; in short: as §1
Lung [42] = experiment: Biodistribution in 9L cells bearing Fischer 344 rat lung at 15 to 30 uCi, iv after 120 mins; assay type: ADME, organism-based; details: in vivo, 2 h; in short: as §1
Liver [43] = experiment: Biodistribution in 9L cells bearing Fischer 344 rat liver at 15 to 30 uCi, iv after 60 mins; assay type: ADME, organism-based; details: in vivo, 1 h; in short: as §1
Brain [44] = experiment: Biodistribution in 9L cells bearing Fischer 344 rat brain at 15 to 30 uCi, iv after 60 mins; assay type: ADME, organism-based; details: in vivo, 1 h; in short: as §1

Compound: C[C@@](N)(/C=C/[131I])C(=O)O
- Drug uptake (Heart [1]): 0.19 % ID/g
- Ratio (Nucleic Acid [2]): 10
- Drug uptake (Brain [3]): 0.051 % ID/g
- Drug uptake (Rattus norvegicus [4]): 0.19 % ID/g
- Drug uptake (Spleen [5]): 0.3 % ID/g
- Drug uptake (Pancreas [6]): 1.86 % ID/g
- Drug uptake (Kidney [7]): 1.76 % ID/g
- Drug uptake (Muscle tissue [8]): 0.4 % ID/g
- Drug uptake (Spleen [9]): 0.31 % ID/g
- Drug uptake (Pancreas [10]): 0.78 % ID/g
- Drug uptake (Testes [11]): 0.23 % ID/g
- Drug uptake (Heart [12]): 0.43 % ID/g
- Drug uptake (Kidney [13]): 3.43 % ID/g
- Drug uptake (Thyroid gland [14]): 0.25 %ID/organ
- Drug uptake (Rattus norvegicus [15]): 0.39 % ID/g
- Drug uptake (Testes [16]): 0.09 % ID/g
- Drug uptake (Liver [17]): 0.31 % ID/g
- Drug uptake (9L [18]): 0.07 %ID
- Drug uptake (Bone [19]): 0.26 % ID/g
- Drug uptake (Brain [20]): 0.018 % ID/g
- Drug uptake (Blood [21]): 0.69 % ID/g
- Drug uptake (Bone [22]): 0.13 % ID/g
- Drug uptake (Kidney [23]): 2.91 % ID/g
- Ratio (Nucleic Acid [24]): 7.6
- Drug uptake (Thyroid gland [25]): 0.08 %ID/organ
- Drug uptake (Thyroid gland [26]): 0.36 %ID/organ
- Ratio (Nucleic Acid [27]): 7.7
- Drug uptake (Pancreas [28]): 1.21 % ID/g
- Drug uptake (Testes [29]): 0.26 % ID/g
- Drug uptake (Muscle tissue [30]): 0.26 % ID/g
- Drug uptake (Bone [31]): 0.34 % ID/g
- Drug uptake (Liver [32]): 0.37 % ID/g
- Drug uptake (Lung [33]): 0.65 % ID/g
- Drug uptake (Lung [34]): 0.27 % ID/g
- Drug uptake (Rattus norvegicus [35]): 0.51 % ID/g
- Drug uptake (Spleen [36]): 0.5 % ID/g
- Activity (9L [37]): 57%
- Drug uptake (Blood [38]): 0.56 % ID/g
- Drug uptake (Blood [39]): 0.22 % ID/g
- Drug uptake (Muscle tissue [40]): 0.26 % ID/g
- Drug uptake (Heart [41]): 0.34 % ID/g
- Drug uptake (Lung [42]): 0.45 % ID/g
- Drug uptake (Liver [43]): 0.6 % ID/g
- Drug uptake (Brain [44]): 0.066 % ID/g
